Here are results for five molecules from ChEMBL document CHEMBL2407079, “Potent DGAT1 Inhibitors in the Benzimidazole Class with a Pyridyl-oxy-cyclohexanecarboxylic Acid Moiety” (ACS Med Chem Lett, 2013).

Active and inactive are the calls of the source. No cut-off for these calls is given here.

In series [1] the target is T1, Diacylglycerol O-acyltransferase 1 (Mus musculus, UniProt Q9Z2A7).
T1 sequence (Q9Z2A7 whole entry): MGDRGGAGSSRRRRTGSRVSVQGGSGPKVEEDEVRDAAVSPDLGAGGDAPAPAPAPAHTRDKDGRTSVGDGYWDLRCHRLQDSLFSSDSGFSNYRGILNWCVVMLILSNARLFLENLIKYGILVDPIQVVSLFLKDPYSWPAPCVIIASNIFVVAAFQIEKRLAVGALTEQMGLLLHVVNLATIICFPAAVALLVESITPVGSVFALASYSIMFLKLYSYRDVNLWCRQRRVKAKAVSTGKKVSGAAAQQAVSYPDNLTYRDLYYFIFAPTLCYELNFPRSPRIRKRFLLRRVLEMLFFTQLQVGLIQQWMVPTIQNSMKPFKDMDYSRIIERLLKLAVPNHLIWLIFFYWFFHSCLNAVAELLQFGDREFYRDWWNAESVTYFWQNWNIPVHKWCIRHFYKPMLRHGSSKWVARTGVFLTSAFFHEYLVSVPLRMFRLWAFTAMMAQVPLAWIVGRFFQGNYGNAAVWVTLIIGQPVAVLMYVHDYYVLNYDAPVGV
The experiment in a line: Inhibition of mouse DGAT1.

Series [2] deals with T2, Diacylglycerol O-acyltransferase 1 (Homo sapiens, UniProt O75907).
T2 sequence (O75907 whole entry): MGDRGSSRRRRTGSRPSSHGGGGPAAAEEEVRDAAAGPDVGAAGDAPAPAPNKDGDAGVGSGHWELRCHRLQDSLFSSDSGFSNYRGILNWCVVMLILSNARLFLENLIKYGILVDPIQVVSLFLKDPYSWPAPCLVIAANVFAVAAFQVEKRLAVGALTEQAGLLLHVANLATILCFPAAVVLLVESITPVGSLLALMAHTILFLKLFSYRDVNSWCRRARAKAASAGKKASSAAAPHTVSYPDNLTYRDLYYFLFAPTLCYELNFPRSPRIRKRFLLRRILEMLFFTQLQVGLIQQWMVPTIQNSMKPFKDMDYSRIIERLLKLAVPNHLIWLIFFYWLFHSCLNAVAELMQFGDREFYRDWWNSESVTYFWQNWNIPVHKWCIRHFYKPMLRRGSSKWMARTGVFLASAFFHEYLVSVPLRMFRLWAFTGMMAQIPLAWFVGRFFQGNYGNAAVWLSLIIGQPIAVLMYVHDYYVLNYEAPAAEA
The experiment in a line: Inhibition of human DGAT1.

For series [3], the system named is Mus musculus. The experiment in a line: Reduction in triglyceride excursion in mouse at 3 mg/kg, po by lipid tolerance test. More on the design: scale not given: the % may be the effect or the level left. Type of series: functional.
Another series deals with Canis familiaris. Kind of series: Reduction in triglyceride excursion in dog at 3 mg/kg, po administered 1 hr prior lipid-challenge measured up to 24 hrs by lipid tolerance test. The format is functional, organism-based. Details: dose 3 mg/kg. The following applies: Canis lupus familiaris. Summed up: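 Dog lipid tolerance test. Oral dose of 3 mg/kg in 0.5% methyl cellulose; lipid challenge 1 h after dosing; triglyceride excursion compared with a vehicle group over time; plasma drug levels sampled from 0 to 24 h.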

Series [4] relates to Mus musculus. The experiment in a line: Reduction in triglyceride excursion in mouse at 10 mg/kg, po measured at 18 hrs by lipid tolerance test. The format is functional. More on the design: scale not given: the % may be the effect or the level left. The gist of the method:
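Mouse lipid tolerance test. Oral dose of 10 mg/kg as a suspension in 0.5% methylcellulose; triglyceride reduction read at 18 h.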

Series [5] in a line: Lipophilicity, log D of the compound by HPLC analysis. Type of series: physicochemical.
The nature of series [6]: Ratio of drug uptake in ileum to blood of mouse at 3 mg/kg, po at 2 to 25 hrs. More on the design: dose 3 mg/kg, route oral. The format is ADME, organism-based. Summed up:
(§1)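 Mice dosed orally at 3 mg/kg within a repeat lipid tolerance test. Drug levels (μM) measured in blood and in intestinal segments (duodenum, jejunum, ileum) at 2, 5 and 25 h after dosing. Tissue-to-blood ratio taken from the segment and blood concentrations at each time point.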

The nature of series [7]: Ratio of drug uptake in jejunum to blood of mouse at 3 mg/kg, po at 2 to 25 hrs. Type of series: ADME, organism-based. Details: dose 3 mg/kg, route oral. The gist of the method:
as §1

Series [8] in a line: Ratio of drug uptake in duodenum to blood of mouse at 3 mg/kg, po at 2 to 25 hrs. Type of series: ADME, organism-based. Details: dose 3 mg/kg, route oral. Summed up: as §1
Series [9] in a line: Biodistribution in mouse ileum at 3 mg/kg, po at 25 hrs. The format is ADME, organism-based. Details: dose 3 mg/kg, route oral. The following applies: read-out: Drug uptake. Summed up:
(§2)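 Mice, single oral dose of 3 mg/kg. Drug concentration (μM) determined in blood and in duodenum, jejunum and ileum segments at 2, 5 and 25 h.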

Series [10] in a line: Biodistribution in mouse ileum at 3 mg/kg, po at 5 hrs. Type of series: ADME, organism-based. Details: dose 3 mg/kg, route oral. The following applies: read-out: Drug uptake. Summed up: as §2
Series [11] can be described thus: Biodistribution in mouse ileum at 3 mg/kg, po at 2 hrs. The format is ADME, organism-based. More on the design: dose 3 mg/kg, route oral. The following applies: read-out: Drug uptake. Summed up:
as §2

Series [12] can be described thus: Biodistribution in mouse jejunum at 3 mg/kg, po at 25 hrs. Type of series: ADME, organism-based. More on the design: dose 3 mg/kg, route oral. The following applies: read-out: Drug uptake. The gist of the method: as §2
A short description of series [13]: Biodistribution in mouse jejunum at 3 mg/kg, po at 5 hrs. Type of series: ADME, organism-based. More on the design: dose 3 mg/kg, route oral. The following applies: read-out: Drug uptake. The gist of the method:
as §2

Series [14] can be described thus: Biodistribution in mouse jejunum at 3 mg/kg, po at 2 hrs. More on the design: dose 3 mg/kg, route oral. The note with it: read-out: Drug uptake. The format is ADME, organism-based. The gist of the method: as §2
Series [15] can be described thus: Biodistribution in mouse duodenum at 3 mg/kg, po at 25 hrs. The format is ADME, organism-based. The following applies: read-out: Drug uptake. More on the design: dose 3 mg/kg, route oral. Summed up:
as §2

Series [16] is described as follows: Biodistribution in mouse duodenum at 3 mg/kg, po at 5 hrs. Type of series: ADME, organism-based. More on the design: dose 3 mg/kg, route oral. The note with it: read-out: Drug uptake. The gist of the method:
as §2

Series [17] is described as follows: Biodistribution in mouse blood at 3 mg/kg, po at 25 hrs. The format is ADME, organism-based. Details: dose 3 mg/kg, route oral. The note with it: whole blood, read-out: Drug uptake. Summed up: as §2
The nature of series [18]: Biodistribution in mouse duodenum at 3 mg/kg, po at 2 hrs. The format is ADME, organism-based. Details: dose 3 mg/kg, route oral. The following applies: read-out: Drug uptake. The gist of the method: as §2
Series [19] is described as follows: Biodistribution in mouse blood at 3 mg/kg, po at 5 hrs. The following applies: whole blood, read-out: Drug uptake. The format is ADME, organism-based. Details: dose 3 mg/kg, route oral. Summed up: as §2
The nature of series [20]: Biodistribution in mouse blood at 3 mg/kg, po at 2 hrs. Type of series: ADME, organism-based. Details: dose 3 mg/kg, route oral. The following applies: whole blood, read-out: Drug uptake. The gist of the method:
as §2

Turning to `CS(=O)(=O)c1ccc2nc(-c3ccc(-c4ccc(O[C@H]5CC[C@H](C(=O)O)CC5)nc4)nc3)[nH]c2c1`, the values for the 50% inhibitory concentration (IC50) in series [1] and in series [2] were 727 nM and 137 nM, respectively.
Turning to `O=C(O)[C@H]1CC[C@@H](Oc2ccc(-c3ccc(-c4nc5cc(F)ccc5[nH]4)cn3)cn2)CC1`, in the series with Mus musculus [3], the Activity was 72%. For the same molecule, in the series on Canis familiaris, the result was Active.
On to `N#Cc1ccc2nc(-c3ccc(-c4ccc(O[C@H]5CC[C@@H](C(=O)O)CC5)nc4)nc3)[nH]c2c1`, for which the half-inhibitory concentration (IC50) (usually the concentration needed to halve the response being measured) was found to be 36 nM in series [1] and 3.2 nM in series [2].
The molecule `O=C(O)[C@H]1CC[C@@H](Oc2ccc(-c3ccc(-c4nc5cc(C(F)(F)F)ccc5[nH]4)cn3)cn2)CC1` displayed an Activity in the series with Mus musculus [4] of 84%. Also, the results for the IC50 in [1] and in series [2] were 2.2 nM and 1.7 nM, respectively. The log distribution coefficient (logD) (commonly the decadic logarithm of the distribution of all forms, ionised or not, between an organic phase and buffer at a given pH) in [5] was determined as 1.62.
In the case of `O=C(O)[C@H]1CC[C@@H](Oc2ccc(-c3ccc(-c4nc5ccccc5[nH]4)cn3)cn2)CC1`, the Kp in series [6], in [7] and in series [8] was above 30 each time. The concentration at 25 h in [9] amounted to 620 nM; in series [12] it was 3060 nM; in series [15], 1760 nM; in series [17], 10 nM. Also, the concentration at 5 h was determined as 1720 nM in [10], 6010 nM in series [13], 8760 nM in series [16] and 51 nM in series [19]. For the same molecule, the concentration at 2 h was 3890 nM in [11], 5510 nM in series [14], 8320 nM in [18] and 114 nM in series [20]. For the same molecule, the Activity in the series on Mus musculus [3] turned out to be 95%. The half-inhibitory concentration (IC50) in [1] amounted to 8.1 nM; in series [2] it was 4 nM.
